Bioassay records from PubChem.
TNAP act hiacc = TNAP activators at high phosphate acceptor level, primary screen, biochemical, luminescence, uHTS; Alkaline phosphatase, tissue-nonspecific isozyme (Homo sapiens), P05186; purified TNAP, CDP-star luminescence, 1 M DEA, 30 min; hits give high values; 0 = EDTA background, 1 = DMSO-only activity; activation factor at 20 µM; AID 1136, 2008; 200,000 tested, under 10 active;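 active = activation factor at least 2 at 20 µM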
Target sequence (P05186 whole entry, looked up): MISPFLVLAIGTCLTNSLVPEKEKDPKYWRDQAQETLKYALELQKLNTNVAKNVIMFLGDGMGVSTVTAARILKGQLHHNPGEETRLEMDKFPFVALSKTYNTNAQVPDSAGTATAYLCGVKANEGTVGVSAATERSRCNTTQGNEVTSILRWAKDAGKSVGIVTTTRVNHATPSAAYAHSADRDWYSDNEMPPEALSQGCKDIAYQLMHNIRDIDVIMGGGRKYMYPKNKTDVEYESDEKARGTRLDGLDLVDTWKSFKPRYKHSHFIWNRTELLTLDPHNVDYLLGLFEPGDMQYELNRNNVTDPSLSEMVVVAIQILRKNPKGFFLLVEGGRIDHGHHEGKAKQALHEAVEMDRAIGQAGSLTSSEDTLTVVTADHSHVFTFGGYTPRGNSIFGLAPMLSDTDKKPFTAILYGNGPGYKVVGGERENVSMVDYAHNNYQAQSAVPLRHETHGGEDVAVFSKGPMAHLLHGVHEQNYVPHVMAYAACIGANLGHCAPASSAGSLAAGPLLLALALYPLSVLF
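Dosing: 20 µM single point. System: human TNAP. Amount: TNAP 1/800 final. Incubation: 30 min, room temperature. Read-out: TNAP activation factor scaled between EDTA and DMSO control wells. Signal: luminescence from CDP-star hydrolysis. Medium: 1 M DEA, pH 9.8, Mg2+, Zn2+. Control set: EDTA negative control, DMSO positive control.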
Insulin prom inh = inhibitors of insulin promoter-driven GFP, primary screen, imaging, TRM-6 cells, eGFP reporter, cell count. reporter expression induced with tamoxifen. AID 1273, 2008. inhibition, % at 2 µM. 0.9% of 130,000 active;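 active = inhibition above the mean plus 3 SD, with well images judged a real hit on visual review, cut at about 60% in these data, passing the limit was not always enough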
TNAP inh hiacc = human TNAP enzyme inhibitors, primary screen, biochemical, luminescent, high phosphate acceptor level, uHTS; inhibition, % at 20 µM; 0.03% of 200,000 active; purified TNAP, CDP-star luminescence, 1 M DEA; AID 1135, 2008;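 active = over 50% inhibition of tissue-nonspecific alkaline phosphatase at 20 µM in the single-dose screen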;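 note: plate controls were DMSO wells for no effect and EDTA-quenched wells as full inhibition for full effect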
TNAP inh noacc = human TNAP enzyme inhibitors, primary screen, biochemical, luminescent, no phosphate acceptor, uHTS. inhibition, % at 20 µM. 0.26% of 200,000 active. Alkaline phosphatase, tissue-nonspecific isozyme (Homo sapiens), P05186. purified TNAP, CDP-star luminescence, 30 min;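 active = tissue-nonspecific alkaline phosphatase inhibition above about 50% at 20 µM in the single-dose screen, limit read from the data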;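 note: 0% = DMSO negative control and 100% = EDTA positive control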
Efa HMGR inh = inhibitors of E. faecalis class II HMGR, primary screen, biochemical, Enterococcus faecalis; HMG-CoA reductase (Enterococcus faecalis, mvaE); purified E. faecalis HMGR, NADPH absorbance 340 nm kinetic; inhibition, % at 10 µM; 0.41% of 190,000 active;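 active = inhibition above a set limit, the median over all tested compounds plus 3 SD, cut at about 9.5% in these data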;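 note: enzyme runs in reverse so mevalonate oxidation gives rising NADPH absorbance; 0% = complete reaction with DMSO and 100% = background rate lacking mevalonate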
* = called active by the depositor; i = inactive; / = no result given; ! = repeats disagree. Shown are actives, neighbours in structure and some others; about 1.2% of the full set was active somewhere.

SMILES	TNAP act hiacc	Insulin prom inh	TNAP inh hiacc	TNAP inh noacc	Efa HMGR inh
O=c1c(OC2OC(CO)C(O)C(O)C2O)c(-c2ccc(O)c(O)c2)oc2cc(O)cc(O)c12 (stereo unspecified)	0.9	-20.0	13.5	40.1	15.5*
CCN(CC)c1ccc(/C=C2\CCC(/C=C(\C#N)C(=O)Nc3ccccc3F)=C2N2CCOCC2)cc1	0.5	i	46.6	52.9*	1.7
COc1ccc(NC(=O)CN(c2ccccc2)S(=O)(=O)N(C)C)cc1Cl	0.9	-78.6	7.1	-1.5	-2.7
Cc1cc(F)ccc1NCc1cccnc1	1	-22.2	-2.3	-6.7	0.6
CC(=O)c1ccc(S(=O)(=O)Nc2cccc(-c3ccc4nncn4n3)c2)cc1	1	/	-4.1	-0.9	0.4
CCOC(=O)N1CCC(N2CCCC(CO)(Cc3ccccc3C)C2)CC1 (stereo unspecified)	1	-81.0	-0.8	-12.8	2.6
Cc1cc(Br)c2c(c1)/C(=C/C(=O)c1cccs1)C(=O)N2	1	/	0.9	-3.3	-2.1
CC(C)N1CC(C(=O)Nc2nc3ccccc3s2)CC1=O (stereo unspecified)	1	75.0*	-1.6	-6.7	-0.9
O=C1[C@@H]2C(c3ccccc3Cl)=NO[C@@H]2C(=O)N1Cc1ccccc1	1	12.8	-0.9	-7.8	-1.8
C=CCn1c(=N)n(CC(=O)c2ccc(Br)s2)c2ccccc21	1	-46.1	-1.2	-4.6	2.3
C=CCNC(=S)NNC(=O)c1cc(O)ccc1O	1	/	2.5	67.8*	-1.7
Cc1ccc(C)c(OCCCC(C)(C)C(=O)O)c1	1	43.5	1.9	-3.1	9.6*
O=C(c1cnccn1)N1CCc2ccccc21	1.1	11.5	-8.4	-7.3	0.2
COc1ccc(NC(=O)c2ccco2)cc1NC(=O)c1ccc(C)cc1	1	-64.3	-2.0	-3.0	-0.3
CNC(=S)N/N=C/c1c(C)nn(-c2ccccc2)c1Cl	1	5.7	-4.4	-6.7	-4.8
CCCCNC(=O)N(c1c(N)n(Cc2ccccc2)c(=O)[nH]c1=O)C1CCCC1	1	-73.3	-0.8	-4.6	-2.1
CCn1c(SCC(=O)c2ccc(O)c(O)c2)nnc1-c1ccccc1	0.9	-25.0	6.0	50.3*	0.8
COc1ccc(-c2oc3c(CC=C(C)C)c(O[C@@H]4O[C@H](CO)[C@@H](O)[C@H](O)[C@H]4O)cc(O)c3c(=O)c2O[C@@H]2O[C@@H](C)[C@H](O)[C@@H](O)[C@H]2O)cc1	1	/	1.4	-7.9	-1.6
NS(=O)(=O)c1cccc(NC(=O)CCSc2ccc(Cl)cc2)c1	1	10.0	2.1	-4.4	-4.8
COc1ccc(C2N(Cc3ccccc3)CCN2Cc2ccccc2)cc1[N+](=O)[O-]	1	-5.9	-1.7	-1.3	-2.8
CCOc1ccc(OCC)c(NC(=O)CSc2nnc(-c3cccnc3)o2)c1	1	/	-1.3	14.9	-1.5
Cc1nn(-c2ccccc2)c(Cl)c1/C=N/NS(=O)(=O)c1ccc(Br)cc1	1.1	69.2*	-5.6	-7.0	-1.1
CC(OC(=O)Cc1c(F)cccc1Cl)C(=O)NCCC1=CCCCC1 (stereo unspecified)	1	-54.0	-3.7	-7.6	-0.4
COCCCN1C(=O)C(=O)/C(=C(/O)c2ccc(OC)cc2)C1c1ccc(O)c(OC)c1 (stereo unspecified)	1	60.0	-1.1	1.0	11.9*
Cc1ccnc2nc(C(=O)OCC(=O)NCCc3ccccc3)nn12	1	73.3*	-0.1	-55.5	3.5
SMILES	TNAP act hiacc	Insulin prom inh	TNAP inh hiacc	TNAP inh noacc	Efa HMGR inh
C/C(CC(=O)NC1CCCCC1)=N\NC(=O)COc1ccc(C)cc1Br	1	/	-1.9	-6.6	28.4*
O=C1C2C3C=CC(C3)C2C(=O)N1c1n[nH]c(-c2ccccc2)n1 (stereo unspecified)	1	46.5	-2.5	95.8*	-5.0
Cc1ccc(-c2cc(C(=O)O)n(-c3ccc(S(N)(=O)=O)cc3)n2)cc1	1	/	3.7	0.9	15.8*
CC(=O)Nc1ccc(S(=O)(=O)Nc2cccc(-c3ccc4nncn4n3)c2)cc1	1	-55.6	-2.6	-11.6	11.2*
Cc1ccc(-c2nc(NCC3CCCO3)sc2C)cc1 (stereo unspecified)	1.1	-18.2	-6.2	-7.7	12.1*
CCCCCOC(=O)C(C)Sc1n[nH]c(=O)[nH]c1=O (stereo unspecified)	1	/	-2.7	-0.4	-1.1
Cc1nn(-c2ccccc2)c(C)c1/C=N/NC(=O)c1cc(-c2ccc(Cl)s2)[nH]n1	0.9	/	7.3	67.3*	3.0
COc1ccc(N2C(=O)CS/C2=C\[N+](=O)[O-])cc1	0.9	/	5.3	-3.8	15.0*
COc1cc(/C=N/NC(=O)c2cc(-c3ccc4c(c3)OCO4)n[nH]2)ccc1O	1	56.2	-1.6	87.3*	-4.7
CCOc1ccc(N(CC(=O)Nc2cccnc2)S(C)(=O)=O)cc1	1	11.1	-3.6	-3.9	-6.9
CCc1ccccc1S(=O)(=O)Cc1ccc(C(=O)NCc2cccs2)o1	1.1	-81.8	-6.5	-9.1	9.8*
Cc1nn(-c2ccccc2)c(C)c1/C=N/NC(=O)c1cc(-c2cccs2)[nH]n1	0.9	-78.6	11.6	83.5*	4.8
CCOC(=O)C1CCCN(C2CC(=O)N(c3ccc(C)cc3)C2=O)C1 (stereo unspecified)	1	67.7*	-2.7	-14.0	-2.6
COC(=O)c1ccc(NC(=O)Nc2ccccc2C)cc1	1	10.0	-4.8	-34.4	-1.0
O=C(CN1CCN(Cc2ccccc2Cl)CC1)N/N=C/C=C/c1ccccc1[N+](=O)[O-]	0.9	2.9	5.2	-1.6	-5.3
O=C(CSCc1ccccc1Cl)NN=C1CCCCCC1	1	-15.6	-2.9	-11.2	-1.2
CSc1cccc(CN2CCN(Cc3ccccc3)C(CCO)C2)c1 (stereo unspecified)	1	/	-2.6	-3.3	-9.4
CCOC(=O)c1ccc(NC(=O)CSc2nccn2C)cc1	1	28.6	-4.2	-23.5	-4.0
CCOC(=O)c1cc2c(=O)n3ccccc3nc2n(Cc2ccco2)c1=NC(=O)c1ccc(OC)cc1OC	1	53.3	1.8	-1.8	-3.1
CCCC(=O)Nc1nnc(CCOC)s1	1	-43.3	-0.5	-2.2	-0.3
Cc1cccc(N2CC(C(=O)OCc3ccc([N+](=O)[O-])cc3)CC2=O)c1 (stereo unspecified)	1	/	-1.1	-6.8	5.8
C=CCNc1nc(SCC=C)nc2ccsc12	1	83.3*	-0.7	0.1	-11.5
